Rows were chosen to be rich in hits. Some 2.9% of all compounds tested hit in one or more screens of this group.
Jurkat tox 60K = cytotoxicity toward Jurkat cells. Jurkat E6.1 viability, ATP luminescence, 48 h. 56,000 compounds, 1.2% hits. inhibition, % at 4 µM. AID 463;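 active = inhibition above the mean inhibition of all tested compounds plus 3 SD, cut at about 28% in these data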
SF-1 act = activators of human nuclear receptor SF-1. CHO-K1 Gal4-SF-1 LBD luciferase reporter; % increase over DMSO SF-1-specific signal. activation, % at 10 µM. 65,000 compounds, 1.9% hits. AID 522;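 active = activation above the mean activation of all tested compounds plus 3 SD, cut at about 50% in these data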
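Assay system: CHO-K1 cells co-transfected with Gal4 DBD–human SF-1 LBD, 5xGal4 luciferase reporter / Input: 4,000 cells per well / Incubation: 20 h compound exposure at 37 °C after 1 h cell settling / Detection: SteadyLite luciferase luminescence / Control set: DMSO negative control and −SF1 background wells / Replication: one test per compound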
RORa activator = activates the human nuclear receptor RORA | CHO-K1 Gal4-RORA LBD luciferase reporter, luminescence; percent increase over mock-subtracted basal signal | P35398 | activation, % at 10 µM | 65,000 compounds, 1.5% hits;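 active = activation above the mean of all tested compounds plus 3 SD, cut at about 49% in these data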
Target sequence (P35398 whole entry, looked up, the tested form may be a part): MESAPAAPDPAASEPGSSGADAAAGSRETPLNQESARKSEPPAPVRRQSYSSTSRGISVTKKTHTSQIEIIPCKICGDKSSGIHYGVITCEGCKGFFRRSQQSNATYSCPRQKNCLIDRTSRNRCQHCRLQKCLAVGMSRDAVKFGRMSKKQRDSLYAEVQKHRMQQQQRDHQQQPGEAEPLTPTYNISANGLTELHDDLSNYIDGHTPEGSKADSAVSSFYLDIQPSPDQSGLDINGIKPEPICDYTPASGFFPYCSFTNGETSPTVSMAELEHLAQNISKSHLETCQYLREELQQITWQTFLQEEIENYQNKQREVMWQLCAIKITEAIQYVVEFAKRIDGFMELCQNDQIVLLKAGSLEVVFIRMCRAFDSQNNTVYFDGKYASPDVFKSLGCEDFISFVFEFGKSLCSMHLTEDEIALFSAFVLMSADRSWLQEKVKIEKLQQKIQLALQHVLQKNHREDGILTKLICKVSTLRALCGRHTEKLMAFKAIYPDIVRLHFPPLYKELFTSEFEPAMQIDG
HEK293 NFkB inh = lowers PMA/ionomycin-induced NF-kB signal in HEK293 cells. HEK-293 NF-kB luciferase reporter, luminescence. 62,000 compounds, 0.21% hits. inhibition, % at 3 µM;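 active = inhibition above the mean of all tested compounds plus 3 SD, cut at about 40% in these data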
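Reagent: PMA plus ionomycin mix as NF-kB-activating stimulus. Assay system: NF-kB luciferase reporter HEK-293 cells. Technique: luminescence from luciferase substrate reagent. Incubation: 1 h compound pre-incubation, 16 h PMA/ionomycin at 37 °C. Benchmarks: DMSO only as uninhibited control, 10 µM reference inhibitor as full inhibition. Repeats: tested once.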
MT1-MMP txn act = MT1-MMP promoter transcription activation; HT1080 MT1-MMP promoter luciferase reporter, luminescence, overnight; hits give high values; activation factor at 10 µM; 86,000 compounds, 0.16% hits; AID 750;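 active = activation factor of at least 2 for MT1-MMP transcription at 10 µM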
Each line names hits and unclear results; the compound was inactive in the other large screens.

CC(C)C(=O)Nc1ccc(C(=O)NCc2cccnc2)cc1	Jurkat tox 60K 82
C=CS(=O)(=O)c1ccc(Oc2ccc(S(=O)(=O)C=C)cc2)cc1	Jurkat tox 60K 100.2, HEK293 NFkB inh 81.2
CCOC(=O)c1c(C)c(C(=O)Nc2ccccc2)c(C)n1CC	none
CC(C)Oc1ccc(C2C(C(=O)c3ccco3)=C(O)C(=O)N2Cc2cccnc2)cc1 (stereo not drawn)	RORa activator 70
CCCCOC(=O)c1[nH]c2c(c1C)C(=O)CC(c1cc(OC)c(OC)c(OC)c1)C2 (stereo not drawn)	Jurkat tox 60K 46 (no result: MT1-MMP txn act)
O=C(CSc1nnc(Cn2nnc3ccccc32)o1)N(Cc1ccc(F)cc1)c1ccccc1	Jurkat tox 60K 98
COc1ccc(-n2nc3cc(C)c(N)c(Br)c3n2)cc1	SF-1 act 64.2, RORa activator 49.7
COc1ccc(Cn2c(C3CC3)nc3ccc(NC(=O)c4ccco4)cc3c2=O)cc1	SF-1 act 59.2
CCN(CC)S(=O)(=O)c1cc(C(=O)Nc2ccncc2)ccc1Cl	Jurkat tox 60K 47.8
c1ccc(CNc2ncnc3ccccc23)cc1	Jurkat tox 60K 69
Cc1cc(NC(=O)CSc2nnc(C3CC3)n2C)no1	none
Cc1cccc(-c2nnc(-c3ccccc3)o2)c1	SF-1 act 60
Cc1ccsc1C=Nc1ccc(O)cc1	Jurkat tox 60K 48
CN(C1CCCCC1)S(=O)(=O)c1ccc(S(=O)(=O)N2CCN(C(=O)c3ccccc3F)CC2)cc1	none (no result: Jurkat tox 60K, SF-1 act, RORa activator, HEK293 NFkB inh)
COCC(=O)Nc1nnc(C2CCCCC2)s1	RORa activator 52
CCOC(=O)c1c(C)c(C(=O)Nc2cc(OC)ccc2OC)c(C)n1CC	Jurkat tox 60K 35
COc1ccc(CC(=O)NCCN2CCCC2)cc1	MT1-MMP txn act 2.4 (no result: Jurkat tox 60K, SF-1 act, RORa activator, HEK293 NFkB inh)
Cn1cc(Cl)c(-c2nc3ccccc3[nH]2)n1	RORa activator 56 (no result: Jurkat tox 60K)
O=C(OCC(=O)N1CCCCCC1)c1n[nH]c(=O)c2ccccc12	none
CCOC(=O)N1CCN(C(=O)c2oc3ccc(S(=O)(=O)N4CCCCC4)cc3c2C)CC1	none
O=C(Nc1ccc(Cl)c(Cl)c1)N1CC=CCC1	SF-1 act 55.4, RORa activator 57.8
Cn1c2ccccc2c2ncn(CCCN3CCOCC3)c(=O)c21	none
O=C(CSCC(=O)N1CCOCC1)Nc1nc(-c2ccc3c(c2)OCO3)cs1	RORa activator 52.3
Cc1nc2c(C(=O)N3CCN(C)CC3)cnn2c(C)c1Cc1ccc(Cl)cc1	none (no result: Jurkat tox 60K, SF-1 act, RORa activator, HEK293 NFkB inh)
CSc1nsc(SC)c1NC(=O)OCC1CCCO1 (stereo not drawn)	none (no result: MT1-MMP txn act)
COc1ccc(CNc2cc(C)nc3ncnn23)c(OC)c1	Jurkat tox 60K 80
COc1ccccc1N(CC(=O)Nc1cc(C)on1)S(=O)(=O)c1cccs1	none
O=c1ccccn1Cc1c(F)cccc1Cl	none (no result: Jurkat tox 60K, SF-1 act, RORa activator, HEK293 NFkB inh)
CCCCSc1nnc(-c2c[nH]c3ccccc23)n1C	SF-1 act 56.9
Nc1ccc(Cl)cc1/C(=N/O)c1ccccc1	none (no result: Jurkat tox 60K, HEK293 NFkB inh)
O=C1CC(Nc2ccc(N3CCOCC3)cc2)C(=O)N1c1ccccc1 (stereo not drawn)	none (no result: Jurkat tox 60K, SF-1 act, RORa activator, HEK293 NFkB inh)
CCOC(=O)c1c(C)[nH]c(C(=O)OCC(=O)Nc2cc(C)ccc2OC)c1C	none
Cn1nnnc1SCC(=O)Nc1ccccc1N1CCOCC1	none
Nc1cc(C2CCCC2)nn1-c1ccccc1	RORa activator 62 (no result: Jurkat tox 60K)
Cc1nc2cc(NC(=O)N3c4ccccc4CC3C)ccc2o1 (stereo not drawn)	SF-1 act 79
O=C(OCc1nc2ccccc2s1)c1cccs1	SF-1 act 50, RORa activator 53
Cc1c(NS(=O)(=O)c2ccc3c(c2)CCN3C(=O)C2CC2)c(=O)n(-c2ccccc2)n1C	none
COc1ccc(-c2nnc3sc(-c4ccco4)nn23)cc1OC	none
Clc1nc2sccn2c1/C=N/n1cnc2ccccc21	RORa activator 52 (no result: Jurkat tox 60K)
Cc1cc(C)c(NC(=O)CSc2nnc(SCC(=O)Nc3c(C)cc(C)cc3C)n2N)c(C)c1	none (no result: Jurkat tox 60K, SF-1 act, RORa activator, HEK293 NFkB inh)
CS(=O)(=O)N1CCc2cc(S(=O)(=O)Nc3ccc4c(c3)OCCO4)ccc21	Jurkat tox 60K 27.7
O=C(N[C@@H](Cc1ccccc1)C(=O)O)c1cccnc1	none
Cn1c(-c2ccc(F)cc2)cnc1SCC(=O)Nc1ccccc1N1CCOCC1	SF-1 act 69.6
Nc1ccc(N2CCCCCC2)cc1	Jurkat tox 60K 37
COc1ccc2c(c1)sc1nc(-c3ccccc3)cn12	Jurkat tox 60K 99.6, HEK293 NFkB inh 66.6
O=C(OCc1nc2ccccc2c(=O)[nH]1)c1cccs1	none
O=C(OCc1nc2ccccc2s1)c1cnccn1	SF-1 act 54, RORa activator 53
COc1cc(OC)cc(C(=O)NCC(=O)N2CCCCC2)c1	none
O=S(=O)(c1cnc[nH]1)N1CCc2ccccc21	none
Cc1ccc(-n2ncc3c(NCc4ccccc4)ncnc32)cc1	SF-1 act 62, RORa activator 61
COc1cc(OC)cc(-c2nc3ccccc3c(=O)o2)c1	none (no result: Jurkat tox 60K, SF-1 act, RORa activator, HEK293 NFkB inh)
Cc1cc2n(n1)C(c1ccc(N(C)C)cc1)Nc1ccccc1-2 (stereo not drawn)	SF-1 act 75
Cc1cc(C)n(CCc2nc3c4ccccc4n(CC(=O)Nc4ccc(Cl)cc4F)c(=O)n3n2)n1	none
CC(=O)C(C)Oc1ccc2c3c(c(=O)oc2c1)CCCCC3 (stereo not drawn)	SF-1 act 53.7
CCOc1cc(C(=O)Nc2cnccn2)cc(OCC)c1OCC	Jurkat tox 60K 51
Cc1nc(C)c2c(=O)cc(-c3ccccc3)[nH]c2n1	Jurkat tox 60K 54.3
Cc1ccc(-c2cnc(-c3ccncc3)o2)cc1	SF-1 act 65, RORa activator 58
Cn1c(C(=O)Nc2ccc3c(c2)OCO3)cc2sccc21	SF-1 act 79
Cc1nc(NC(=O)c2ccc(Br)s2)sc1C(=O)N(C)C	SF-1 act 107, RORa activator 70
Cc1cc(NC(=O)CSc2nnc3c(C)cc4c(C)ccc(C)c4n23)no1	Jurkat tox 60K 89.7
CC(=O)Nc1ccc(S(=O)(=O)n2cnc3cc(C)c(C)cc32)cc1	Jurkat tox 60K 28.5
C/C(N)=C(/C#N)C(=O)CSc1nc2cc(Cl)ccc2s1	none
O=C(C1CC1)N1CCC(c2nc(-c3ccc(S(=O)(=O)NCC4CCCO4)cc3)no2)CC1 (stereo not drawn)	Jurkat tox 60K 52
c1ccc(-n2ncc3c(NCc4ccco4)ncnc32)cc1	SF-1 act 77, RORa activator 90
Cc1cccc(N2CCN(C(=O)c3ccc(N4CCCC4=O)cc3)CC2)c1C	none
COc1ccc(-c2nc(-c3cccc(C)c3)no2)cc1OC	SF-1 act 59, RORa activator 61
N#Cc1c(/N=C/c2ccco2)sc2c1CCCCC2	SF-1 act 81.6
Cc1ccc(OCc2nn3c(-c4n[nH]c5c4CCC5)nnc3s2)cc1	none
COc1c(C)cccc1C(=O)Nc1ccc(N2CCOCC2)c(Cl)c1	MT1-MMP txn act 2.2 (no result: Jurkat tox 60K, SF-1 act, RORa activator, HEK293 NFkB inh)
CC(C)(C)c1cc(C(c2cccnc2)N2CCN(CCO)CC2)cc(C(C)(C)C)c1O (stereo not drawn)	none (no result: MT1-MMP txn act)
O=C(OCc1c(Cl)nc2sccn12)c1cc2c(s1)CCCC2	none

Assay outcomes from PubChem.
